This is an account of results in ChEMBL document CHEMBL4837188, “Identification of Novel Tricyclic Benzo[1,3]oxazinyloxazolidinones as Potent Antibacterial Agents with Excellent Pharmacokinetic Profiles against Drug-Resistant Pathogens” (J Med Chem, 2021).

For orientation: IC50 means the concentration that gives 50% inhibition. By AUC(0-inf) is commonly meant the area under the concentration-time curve extrapolated to infinity. What is called MIC is the lowest concentration that inhibits growth of the organism. By clearance is commonly meant a measure of how efficiently the substance is removed, as volume per time. One may read the Cmax as the peak of the concentration-time curve. As a reminder, the MRT inf is a mean duration of stay, worked out from the concentration-time curve.

SMILES strings stand for the structures. Values after ≈ are worked out from the molar mass of the structure shown. A value given as a limit tells only on which side of the number the result lay.

A short description of data set [1]: Oral bioavailability in BALB/c mouse at 10 mg/kg measured upto 24 hrs by LC-MS/MS analysis. It counts as ADME, organism-based. To be noted: in vivo. Summed up:
(§1)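 Female BALB/c mice, 16−21 g, three per route. Oral dosing at 10 mg/kg as a 5 mg/mL suspension in 0.5% carboxymethyl cellulose. IV dosing at 1 mg/kg as a 1 mg/mL solution in 10% DMSO/50% PEG400/40% water. Blood sampled 15 min to 24 h after oral dosing and 5 min to 24 h after iv. LC/MS/MS quantification in ESI positive mode. Noncompartmental analysis; F = (AUCpo×dose_iv)/(AUCiv×dose_po)×100%.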

The subject of the next data set is Vero. The data set is described as follows: Cytotoxicity against african green monkey Vero cells after 48 hrs by MTT assay. The data set is classed as cell-based. To be noted: Chlorocebus sabaeus. Summed up:
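Vero cells grown in RPMI1640 with 10% FBS at 37 °C, 5% CO2. Cells diluted to 4 × 10⁵ cells/mL. Compounds given as three-fold serial dilutions, final 64−0.26 μg/mL, for 48 h at 37 °C. Monolayers washed with warm HBSS, then MTT added for 4 h. Absorbance read at 492 nm.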
Background: Tetrazolium dyes change colour on reduction, which living cells bring about.

Data set [2] is described as follows: AUC (0 to infinity) in BALB/c mouse at 10 mg/kg, po measured upto 24 hrs by LC-MS/MS analysis. To be noted: in vivo. The arrangement: route oral, dose 10 mg/kg, time <=24. The data set is classed as ADME, organism-based. Summed up: as §1
A further data set relates to Escherichia coli. The data set is described as follows: Antibacterial activity against Escherichia coli 25922 assessed as inhibition of bacterial growth incubated for 18 hrs by broth microdilution method. The data set is classed as functional. To be noted: ATCC 25922. Summed up:
(§2)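 Broth microdilution in 96-well plates. Media: cation-adjusted Mueller−Hinton broth for S. aureus, brain heart infusion for VRE, Mueller−Hinton broth for the other strains. Incubated at 37 °C for 18 h, then A600 read. Percent growth inhibition calculated against 1% DMSO vehicle.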

Data set [3] can be described thus: Clearance in BALB/c mouse at 1 mg/kg, iv measured upto 24 hrs by LC-MS/MS analysis. It counts as ADME, organism-based. To be noted: in vivo. Summed up:
as §1

A short description of data set [4]: Inhibition of mitochondrial protein synthesis in […] H9C2 cells after 5 days by ELISA. The data set is classed as functional, cell-based. To be noted: Rattus norvegicus, H9c2, 120 h. Summed up:
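H9C2 cells in DMEM with 10% FBS, glutamine and NEAA, seeded at 1500 cells/well. After 18 h, compounds added at final 200 to 0.03 μM in nine 3-fold steps, then 5 days at 37 °C, 5% CO2. Negative control 0.5% DMSO. Mitochondrial protein synthesis read by MitoBiogenesis In-Cell ELISA; IC50 fitted.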
In general terms: ELISA stands for enzyme-linked immunosorbent assay.

A short description of data set [5]: Elimination half life in BALB/c mouse at 10 mg/kg, po measured upto 24 hrs by LC-MS/MS analysis. The data set is classed as ADME, organism-based. To be noted: in vivo, read-out: beta t1/2 (converted). Summed up:
as §1

In another data set the test system is Staphylococcus aureus. In words: Antibacterial activity against vancomycin intermediate Staphylococcus aureus assessed as bacterial growth inhibition after 18 hrs by broth microdilution method. It counts as functional. In general terms: Dilution methods test growth across graded concentrations, often in twofold steps.
Data set [6] is described as follows: Cmax in BALB/c mouse at 1 mg/kg, iv measured upto 24 hrs by LC-MS/MS analysis. It counts as ADME, organism-based. The arrangement: route intravenous, dose 1 mg/kg, time <=24. To be noted: in vivo. Summed up:
as §1

The target in data set [7] is T1, Amine oxidase [flavin-containing] B (Homo sapiens, UniProt P27338).
T1 sequence (P27338 whole entry): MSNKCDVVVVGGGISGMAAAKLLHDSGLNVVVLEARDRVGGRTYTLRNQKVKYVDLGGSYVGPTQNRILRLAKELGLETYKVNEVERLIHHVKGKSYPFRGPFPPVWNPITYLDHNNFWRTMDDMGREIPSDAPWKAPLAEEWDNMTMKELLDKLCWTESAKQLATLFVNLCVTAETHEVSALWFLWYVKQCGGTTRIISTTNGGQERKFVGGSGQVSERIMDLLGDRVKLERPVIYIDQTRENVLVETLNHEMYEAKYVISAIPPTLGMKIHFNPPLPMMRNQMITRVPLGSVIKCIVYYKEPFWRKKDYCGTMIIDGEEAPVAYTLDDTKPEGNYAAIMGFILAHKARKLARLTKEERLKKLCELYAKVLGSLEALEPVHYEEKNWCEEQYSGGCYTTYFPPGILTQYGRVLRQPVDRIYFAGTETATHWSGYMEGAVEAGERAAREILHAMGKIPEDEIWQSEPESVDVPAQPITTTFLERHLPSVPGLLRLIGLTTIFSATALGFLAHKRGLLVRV
The data set is described as follows: Inhibition of MAO-B (unknown origin) using kynuramine as substrate preincubated for 5 mins with substrate followed by enzyme addition and measured after 15 mins by LC-MS/MS analysis. Summed up:
(§3)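 Recombinant MAO-A (0.01 mg/mL working solution) or MAO-B (0.04 mg/mL working solution) in phosphate buffer. Kynuramine 40 μM working solution. Compound or DMSO preincubated with substrate for 5 min at 37 °C; enzyme then added and incubated 15 min at 37 °C. Reaction quenched. Product 4-hydroxyquinoline (printed as 4-hydroxyquinolinol) measured by LC−MS/MS. Six concentrations in 4-fold dilutions; IC50 from % inhibition versus vehicle.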

The test system of another data set is Enterococcus faecium. The data set is described as follows: Antibacterial activity against linezolid resistant Enterococcus faecium 13549 assessed as bacterial growth inhibition after 18 hrs by broth microdilution method. The data set is classed as functional.
Data set [8] addresses T2, Amine oxidase [flavin-containing] A (Homo sapiens, UniProt P21397).
T2 sequence (P21397 whole entry): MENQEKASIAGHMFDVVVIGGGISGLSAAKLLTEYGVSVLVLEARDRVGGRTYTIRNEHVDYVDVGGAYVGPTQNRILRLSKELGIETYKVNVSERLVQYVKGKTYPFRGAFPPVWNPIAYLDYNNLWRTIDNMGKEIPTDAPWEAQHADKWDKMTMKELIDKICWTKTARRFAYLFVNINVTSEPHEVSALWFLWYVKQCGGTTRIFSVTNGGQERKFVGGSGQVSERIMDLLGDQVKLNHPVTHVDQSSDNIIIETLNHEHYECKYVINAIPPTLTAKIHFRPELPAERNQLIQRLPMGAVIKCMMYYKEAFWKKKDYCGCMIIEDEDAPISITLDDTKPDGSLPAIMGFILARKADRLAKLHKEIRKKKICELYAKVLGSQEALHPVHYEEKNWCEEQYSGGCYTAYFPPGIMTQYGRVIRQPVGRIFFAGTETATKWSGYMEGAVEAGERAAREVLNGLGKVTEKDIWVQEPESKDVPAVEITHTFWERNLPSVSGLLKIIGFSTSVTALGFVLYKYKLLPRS
In words: Inhibition of MAO-A (unknown origin) using kynuramine as substrate preincubated for 5 mins with substrate followed by enzyme addition and measured after 15 mins by LC-MS/MS analysis. Summed up:
as §3

In another data set the test system is Bacillus subtilis. The data set is described as follows: Antibacterial activity against Bacillus subtilis 168 assessed as inhibition of bacterial growth incubated for 18 hrs by broth microdilution method. It counts as functional. Summed up:
as §2

Data set [9] is described as follows: MRT (0 to infinity) in BALB/c mouse at 1 mg/kg, iv measured upto 24 hrs by LC-MS/MS analysis. It counts as ADME, organism-based. To be noted: in vivo. Summed up: as §1
The nature of data set [10]: AUC (0 to infinity) in BALB/c mouse at 1 mg/kg, iv measured upto 24 hrs by LC-MS/MS analysis. The data set is classed as ADME, organism-based. The arrangement: route intravenous, dose 1 mg/kg, time <=24. To be noted: in vivo. Summed up: as §1

In the case of `CC(=O)NC[C@@H]1OC(=O)N2Cc3cc(-c4ccc(C#N)nc4)c(F)cc3O[C@@H]12`, the bioavailability in data set [1] was found to be 128%. In addition, the concentration for half-maximal inhibition (IC50) in the data set with Vero is > 64 µg/mL; in [4], 1.63 µM; in data set [7], 6.07 µM; in data set [8], > 50 µM. Further, the figures for the AUC(0-inf) in [2] and in data set [10] were 78700 ng·h/mL and 6160 ng·h/mL, respectively. In addition, the MIC was > 64 µg/mL in the data set on Escherichia coli, 0.25 µg/mL (≈ 0.654 µM) with Staphylococcus aureus, 2 µg/mL (≈ 5.23 µM) in the data set on Enterococcus faecium and 0.125 µg/mL (≈ 0.327 µM) in the data set on Bacillus subtilis. For the same molecule, the clearance in [3] was determined as 2.71 mL/min/kg. Further, in data set [5], the half-life is 3.76 h. In addition, the highest concentration (Cmax) in data set [6] turned out to be 1790 ng/mL. Also, the MRT inf in data set [9] amounted to 4.71 h.
